# Laboratory results taken from ChEMBL document CHEMBL1129454, “HIV protease inhibitory bis-benzamide cyclic ureas: a quantitative structure-activity relationship analysis” (J Med Chem, 1996).
# Calls of active or inactive are those of the source. The rule behind the calls is not given here.
# Legend:
# [1] = target: T1, Human immunodeficiency virus type 1 protease (Human immunodeficiency virus 1, UniProt Q72874); experiment: Binding affinity was evaluated on HIV Protease enzyme; not active
# In short: (§1)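 Cleavage products were separated by anion-exchange HPLC and the product quantified by fluorescence. Each compound was assayed at least twice and the mean reported; assay SD <±40%.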
# [2] = target: T1, Human immunodeficiency virus type 1 protease; experiment: Binding affinity was evaluated with recombinant single chain dimeric HIV protease enzyme with a fluorescent substrate; not active; in short: as §1
# T-cell = experiment: The concentration of the antiviral compound required to inhibit HIV RNA synthesis by 90%. viral RNA was quantified by sandwich hybridization assay; not active; format: functional, cell-based
# In short: (§2)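 Susceptible T-cell lines grown in individual microtiter wells were infected with HIV. Cell-associated viral RNA was measured by RNA hybridization 3 days after infection. […] Assay SD was <±37%. Cytotoxicity was scored separately by tetrazolium dye metabolism, because RNA assay results are valid only at non-cytotoxic doses.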
# [3] = target: T1, Human immunodeficiency virus type 1 protease; experiment: Binding affinity for HIV-1 protease; in short: as §1
# [4] = target: T1, Human immunodeficiency virus type 1 protease; experiment: Inhibitory activity against HIV-1 protease; in short: as §1
# [5] = tested on: Human immunodeficiency virus 1; experiment: The concentration required to inhibit HIV-1 RNA synthesis by 90%. Viral RNA quantified by a sandwich hybridization assay; format: functional; conditions: Human immunodeficiency virus 1; in short: as §2
SMILES,Ki [1],Ki [2],IC90 (T-cell),Ki [3],Ki [4],IC90 [5]
CC1(C)O[C@@H]2[C@@H](O1)[C@@H](Cc1ccccc1)N(Cc1cccc(C(=O)O)c1)C(=O)N(Cc1cccc(C(=O)O)c1)[C@@H]2Cc1ccccc1,Not Active,Not Active,inactive,,,
Cc1cc(C)nc(NC(=O)c2cccc(CN3C(=O)N(Cc4cccc(C(=O)Nc5cc(C)cc(C)n5)c4)[C@H](Cc4ccccc4)[C@H](O)[C@@H](O)[C@H]3Cc3ccccc3)c2)c1,,,,0.02 nM,0.016 nM,6.6 nM
O=C(Nc1ccncc1)c1cccc(CN2C(=O)N(Cc3cccc(C(=O)Nc4ccncc4)c3)[C@H](Cc3ccccc3)[C@H](O)[C@@H](O)[C@H]2Cc2ccccc2)c1,,,,0.41 nM,0.41 nM,93.7 nM
COC(=O)c1cccc(CN2C(=O)N(Cc3cccc(C(=O)OC)c3)[C@H](Cc3ccccc3)[C@@H]3OC(C)(C)O[C@H]3[C@H]2Cc2ccccc2)c1,Not Active,Not Active,inactive,,,
Cc1ccc(NC(=O)c2cccc(CN3C(=O)N(Cc4cccc(C(=O)Nc5ccc(C)cn5)c4)[C@H](Cc4ccccc4)[C@H](O)[C@@H](O)[C@H]3Cc3ccccc3)c2)nc1,,,,0.01 nM,0.011 nM,3.1 nM
CC1(C)O[C@@H]2[C@@H](O1)[C@@H](Cc1ccccc1)N(Cc1cccc(C#N)c1)C(=O)N(Cc1cccc(C#N)c1)[C@@H]2Cc1ccccc1,Not Active,Not Active,inactive,,,
O=C(Nc1ccc(Cl)cn1)c1cccc(CN2C(=O)N(Cc3cccc(C(=O)Nc4ccc(Cl)cn4)c3)[C@H](Cc3ccccc3)[C@H](O)[C@@H](O)[C@H]2Cc2ccccc2)c1,,,,0.01 nM,0.012 nM,14.7 nM
NNC(=O)c1cccc(CN2C(=O)N(Cc3cccc(C(=O)NN)c3)[C@H](Cc3ccccc3)[C@H](O)[C@@H](O)[C@H]2Cc2ccccc2)c1,,,,0.018 nM,0.018 nM,884 nM
Cc1ccnc(NC(=O)c2cccc(CN3C(=O)N(Cc4cccc(C(=O)Nc5cc(C)ccn5)c4)[C@H](Cc4ccccc4)[C@H](O)[C@@H](O)[C@H]3Cc3ccccc3)c2)c1,,,,0.03 nM,0.027 nM,7.7 nM
CC(C)(C)NC(=O)c1cccc(CN2C(=O)N(Cc3cccc(C(=O)NC(C)(C)C)c3)[C@H](Cc3ccccc3)[C@H](O)[C@@H](O)[C@H]2Cc2ccccc2)c1,,,,2.6 nM,2.4 nM,717 nM
O=C(Nc1ccc(C(F)(F)F)cn1)c1cccc(CN2C(=O)N(Cc3cccc(C(=O)Nc4ccc(C(F)(F)F)cn4)c3)[C@H](Cc3ccccc3)[C@H](O)[C@@H](O)[C@H]2Cc2ccccc2)c1,,,,0.09 nM,0.085 nM,63.4 nM
CCCCNC(=O)c1cccc(CN2C(=O)N(Cc3cccc(C(=O)NCCCC)c3)[C@H](Cc3ccccc3)[C@H](O)[C@@H](O)[C@H]2Cc2ccccc2)c1,,,,0.424 nM,0.424 nM,255 nM
